# High-throughput results from PubChem.
# This is a sample that favours compounds with a hit; in the whole collection about 1.7% have one here.
# S1P2 blocker = S1P2 (human) receptor antagonism | cell-based S1P2 antagonist assay, inhibition at 5 uM | inhibition, % at 5 µM | actives 0.21% (n = 97,000) | AID 736; in the data active = inhibition above about 45%;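 note: CRE beta-lactamase reporter cells expressing human S1P2 stimulated with S1P; 0% = agonist at EC80 alone and 100% = agonist plus reference antagonist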
# S1P2 ag = agonists of human S1P2 receptor; O95136; S1P2-expressing cell line, agonist reporter read-out; activation, % at 4.5 µM; AID 729; actives 0.46% (n = 97,000); in the data active = activation above about 16%;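 note: 0% = vehicle low control and 100% = maximal reference agonist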
# Rev-RRE block = inhibitors of HIV-1 Rev-RRE RNA interaction | AID 704 | Rev peptide-RRE RNA binding, FRET | actives 0.79% (n = 97,000) | P05866 | inhibition, % at 8 µM;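 active = inhibition above the screen-wide mean plus 3 SD, cut at about 35% in these data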;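 note: 0% = median DMSO wells and 100% = median Neomycin B control wells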
# Target sequence (P05866 whole entry, looked up): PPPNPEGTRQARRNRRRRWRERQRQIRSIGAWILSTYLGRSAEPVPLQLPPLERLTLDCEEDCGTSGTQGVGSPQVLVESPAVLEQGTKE
#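 Test system – labelled RRE RNA duplex and labelled Rev peptide · Reagent – labelled Rev peptide · Doses – one concentration, 8 µM nominal · Incubation – 5 + 15 min at 25 °C · Signal – FRET fluorescence readout · Read-out basis – % inhibition of FRET ratio versus controls · Control set – DMSO wells as 0% and neomycin B wells as 100% inhibition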
# GALR2 antag = GALR2 (human) receptor antagonism. actives 0.39% (n = 140,000). AID 828. inhibition, % at 4 µM. GALR2-expressing cells, antagonist mode; in the data active = inhibition above about 27%;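 note: cells stimulated with galanin 1-16 at roughly its EC80; 0% = agonist challenge control and 100% = basal control without agonist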
# Target sequence (O43603 whole entry, looked up): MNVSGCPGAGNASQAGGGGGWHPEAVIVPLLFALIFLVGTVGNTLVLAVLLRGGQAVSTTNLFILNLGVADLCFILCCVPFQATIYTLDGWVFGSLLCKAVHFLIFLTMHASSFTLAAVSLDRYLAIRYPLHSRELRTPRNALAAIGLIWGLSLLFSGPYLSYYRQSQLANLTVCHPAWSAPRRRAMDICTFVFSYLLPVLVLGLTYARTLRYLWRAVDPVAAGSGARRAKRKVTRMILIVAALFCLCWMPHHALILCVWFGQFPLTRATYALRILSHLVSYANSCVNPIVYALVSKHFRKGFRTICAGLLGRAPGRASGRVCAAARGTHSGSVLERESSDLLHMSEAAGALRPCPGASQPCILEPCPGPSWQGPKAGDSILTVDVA
# GALR2 agonist = activates the human galanin receptor 2; O43603; GALR2-expressing cells, agonist activation read-out; activation, % (test concentration not listed); actives 0.48% (n = 140,000); AID 803; in the data active = activation above about 5%, passing the limit was not always enough;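 note: 0% = vehicle buffer wells and 100% = reference agonist at full effect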
# EphB4 antag = EphB4-ephrin-B2 interaction antagonism; P54760; EphB4 LBD / TNYL-RAW-Alexa532 peptide, fluorescence polarization; inhibition, % at 7 µM; actives 0.15% (n = 97,000); AID 720;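 active = inhibition above the screen-wide mean inhibition plus 3 SD, cut at about 15% in these data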;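 note: 0% = DMSO wells and 100% = excess unlabeled TNYL-RAW peptide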
# Numbers without * were called inactive; nt = no result shown; [ ] = another dose, or the depositor's remark.
SMILES,S1P2 blocker,S1P2 ag,Rev-RRE block,GALR2 antag,GALR2 agonist,EphB4 antag
COc1cc(/C=N/Nc2nc(Nc3ccc(C)cc3)nc(-n3nc(C)cc3C)n2)cc(OC)c1OC,47*,-1,0,7,6,-1
CCc1nnc(N2C(=O)c3ccc(Oc4ccc([N+](=O)[O-])cc4)cc3C2=O)s1,nt,nt,nt,-9,1,nt
CCOCCCn1c(=NC(=O)c2cccnc2)c(C(=O)OCC)cc2c(=O)n3ccccc3nc21,-28,10,11,-10,6.0*,-5
O=c1oc2ccccc2cc1-c1nnc(NCc2ccco2)s1,19,-6,44*,3,0,-4
Cc1ccc(CNC(=O)c2cc3c(=O)n4ccccc4nc3n(CC3CCCO3)c2=N)cc1 (stereo not drawn),nt,nt,nt,-12,8.3*,nt
O=C(NNC(=O)C1CCCCC1)C(=O)NC1CCCCC1,21,-2,9,4,-1,16*
O=C(c1cc(NC(=O)C23CC4CC(CC(C4)C2)C3)cc(NC(=O)C23CC4CC(CC(C4)C2)C3)c1)N1CCCCC1,74*,-11,0,13,-2,1
Fc1ccc(C2=CC(c3ccc(Br)o3)n3ncnc3N2)cc1 (stereo not drawn),nt,nt,nt,18,0,nt
CCOC(=O)Cc1csc(NC(=O)c2ccc3c(c2)OCO3)n1,14,-9,-1,4,-1,-5
CC(C)(C)C1CC=C2C(C#N)=C(N)C(C#N)(C#N)C(c3cccs3)C2C1 (stereo not drawn),-10,4,49*,-9,1,0
c1ccc(CSc2nnc(-c3ccco3)n2Cc2ccco2)cc1,7,-6,5,16,-1,-2
CCOC(=O)C1=C(O)/C(=C/c2ccc(-c3ccccc3C(=O)O)o2)SC1=Nc1ccc(OC)cc1,2,-7,89*[fluorescence artefact?],10,-4,2
CCN(CC)c1c2c(c(C#N)c3nc4ccccc4n13)CCC2,-36,20*,6,4,1,-5
CSc1c(CC(=O)Nc2ccccc2)n(Cc2ccccc2)c2ccccc12,nt,nt,nt,-6,0,nt
CCc1nc(SCc2nc3ccccc3[nH]2)c2oc3ccccc3c2n1,-33,36*,10,-4,0,-6
COc1ccc(/C=C2\C(=O)N(c3nc(-c4ccc(Br)cc4)cs3)N=C2c2ccccc2)cc1,1,0,5,-8,-2,-2
CCn1c(C)nc2cc(C(=O)OC(C(F)(F)C(F)F)C(F)(F)C(F)F)ccc21,70*,-9,12,7,0,4
N#C/C(=C/c1ccc(N2CCCCC2)o1)C(=O)Nc1ccc(Cl)cc1,33,-8,139*[fluorescence artefact?],13,-4,-6
CCS(=O)(=O)N1CCC(C(=O)NCCN2CCN(Cc3ccccc3)CC2)CC1,-2,-8,-3,-1,6.2*,-2
COc1ccccc1-c1c(C#N)c(N)nc2c1CCc1ccccc1-2,nt,nt,nt,12,5.7*,nt
CCc1cc[n+](-c2nc([O-])sc2C=O)cc1,12,-5,46*,-13,0,0
CCOc1ccc2nc(SC(C)C(N)=O)[nH]c2c1 (stereo not drawn),-2,-3,3,-9,0,-9
O=C(NCCc1ccccc1)c1cccnc1N1CCCCCC1,10,-4,10,-3,3,5
CCCc1cc(=O)[nH]c(SCC)n1,14,-8,4,7,-1,-2
O=C(OCCN1C(=O)c2ccccc2C1=O)c1cc(S(=O)(=O)N2CCOCC2)ccc1F,-28,18*,5,1,-2,0
SMILES,S1P2 blocker,S1P2 ag,Rev-RRE block,GALR2 antag,GALR2 agonist,EphB4 antag
CN(C)c1ccc(C=C2C(=O)OC(C)(C(C)(C)C)OC2=O)cc1 (stereo not drawn),4,0,63*,-3,-1,-4
O=S(=O)(Nc1nc2ccccc2nc1N1CCN(c2ccccn2)CC1)c1ccc(Cl)cc1,-17,-3,36*,-3,-2,4
Cc1ccc(/C(O)=C2\C(=O)C(=O)N(Cc3cccnc3)C2c2ccccc2[N+](=O)[O-])cc1 (stereo not drawn),nt,nt,nt,23,-2,nt
Cc1ccc2ccc(C(Nc3ccccn3)c3ccccc3)c(O)c2n1 (stereo not drawn),-16,-3,9,5,-3,2
Cc1cc(NC(=O)COC(=O)c2oc3c(ccc4ccccc43)c2C)no1,nt,nt,nt,2,5.1*,nt
CCOC(=O)CN1C(=O)S/C(=C/c2ccc(N3CCCCC3)o2)C1=O,16,-5,112*[fluorescence artefact?],2,-3,-1
Cc1ccc(S(=O)(=O)Cn2nnnc2CN2CCCC3(CCCCC3)C2)cc1,-9,-3,0,-13,1,1
CC1=CC2=NC(=O)/C(=C\c3cc(C)n(-c4ccccc4F)c3C)C(=N)N2O1,nt,nt,nt,7,5.4*,nt
Cc1ccc(/C=C/C(=O)c2ccccc(=O)c2O)cc1C,nt,nt,nt,9,-1,nt
CNc1ccc(Br)cc(C(=O)/C=C/c2cccc(OC)c2)c1=O,-9,-5,53*,11,-2,12
CCOC(=O)c1ccc(NC(=O)NS(=O)(=O)c2ccc(C)cc2)cc1,-3,-9,6,12,-3,-3
CCOC(=O)N1CCN(/C=C(\C#N)c2nc3ccccc3s2)CC1,13,-4,53*,7,-1,-3
CCOC(=O)c1cc2c(=O)n3cccc(C)c3nc2n(CCOC)c1=NC(=O)c1ccncc1,-10,-5,7,-1,-2,0
CC1CCCCN1C(=O)Cn1nnc(-c2cccnc2)n1 (stereo not drawn),-4,-4,38*,3,-1,2
CCOC(=O)CC(=O)CSc1nc2ccc(C)cc2cc1C#N,12,-7,94*[fluorescence artefact?],-5,-1,11
COc1ccccc1NC(=O)CSc1nc(C)c2c(c1C#N)CCCC2,0,-5,10,-2,-2,0
COc1ccc2c(c1)c1ncn(Cc3ccco3)c(=O)c1n2C,-60,19*,4,-9,1,-6
CCCc1nc2sc(C(=O)OCC)c(N)c2c2c1COC(C)(C)C2,-1,-4,11,-6,0,-2
Oc1c(C=Nc2cccnc2)sc2ccccc12,7,-2,23,10,0,-2
Cc1ccc(-n2c(SCC(=O)Nc3cc(C)on3)nc3c([nH]c4ccccc43)c2=O)cc1,-9,18*,7,3,2,14
CN1C=CC2=C(C#N)C(N)C(C#N)(C#N)C(c3ccccc3)C2C1 (stereo not drawn),10,0,64*,-8,3,1
COc1cccc(OC)c1C(=O)NNC(=O)c1cccc(COc2ccc3c(c2)CCC3)c1,21,-6,2,-22,1,1
Cc1ccc(NC(=O)c2sc3nc4c(c(-c5ccco5)c3c2N)CCC4)cc1,18,-13,18,20,0,1
CCn1c(=O)c(C(=O)Nn2c(C)nc3ccccc3c2=O)c(O)c2ccccc21,nt,nt,nt,2,0,nt
